Measured values reported in ChEMBL document CHEMBL1122273, “5-sulfamoylorthanilic acids, a sulfonamide series with salidiuretic activity” (J Med Chem, 1983).

Key:
Rattus norvegicus [1] = species on record: Rattus norvegicus; assay: Saluretic activity in the rat measured as concentration of chloride in urine; assay type: functional
Summary of the method: (§1)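 Rats deprived of food 24 h, water ad libitum, dosed 50 mg/kg by stomach tube as suspension in 2% starch, no extra water load. Groups of three in diuresis funnels; urine over first 5 h collected. Na⁺ and K⁺ by flame photometry, Cl⁻ argentometrically; expressed as mequiv/kg.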

Rattus norvegicus [2] = species on record: Rattus norvegicus; assay: Saluretic activity in the rat measured as concentration of K+ in urine; assay type: functional; summary of the method: as §1
Rattus norvegicus [3] = species on record: Rattus norvegicus; assay: Diuretic activity in the rats, determined by a modified Lipschitz test; assay type: functional, Urine
Summary of the method: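 Modified Lipschitz test: rats deprived of water 24 h, grouped in threes of similar weight in diuresis funnels. Oral dose of 50 mg/kg, suspended in 2% starch solution, by stomach tube.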

Rattus norvegicus [4] = species on record: Rattus norvegicus; assay: Saluretic activity in the rat measured as concentration of Na+ in urine; assay type: functional; summary of the method: as §1

SMILES	Saluretic activity (Rattus norvegicus [1]) [m equiv 5hr-1 kg-1]	Saluretic activity (Rattus norvegicus [2]) [m equiv 5hr-1 kg-1]	Diuretic activity (Rattus norvegicus [3]) [mL/kg]	Saluretic activity (Rattus norvegicus [4]) [m equiv 5hr-1 kg-1]
NS(=O)(=O)c1cc(S(=O)(=O)[O-])c(NCc2ccco2)cc1NCc1ccccc1.[K+]	1.2	0.6	1	0.8
NS(=O)(=O)c1cc(S(=O)(=O)[O-])c(Cl)cc1NCc1ccco1.[Na+]	1	0.9	0.5	0.5
NS(=O)(=O)c1cc(S(=O)(=O)[O-])c(Oc2ccccc2)cc1NCc1ccco1.[K+]	0.8	1	0.8	0.8
Cc1ccccc1Nc1cc(NCc2ccco2)c(S(=O)(=O)[O-])cc1S(N)(=O)=O.[Na+]	0.6	1	0.6	0.7
CN(C)S(=O)(=O)c1cc(S(=O)(=O)[O-])c(NCc2ccco2)cc1Oc1ccccc1.[K+]	0.7	1.1	1.2	0.3
CC(C)CS(=O)(=O)c1cc(NCc2ccco2)c(S(=O)(=O)[O-])cc1S(N)(=O)=O.[Na+]	8.1	2.5	2.8	7.6
CCOCCNc1cc(Cl)c(S(N)(=O)=O)cc1S(=O)(=O)[O-].[Na+]	0.2	0.2	0.4	0.2
N.NS(=O)(=O)c1cc(S(=O)(=O)O)c(NCc2ccco2)cc1Oc1ccccc1	8.7	2.4	4.2	6.6
CN(c1ccccc1)c1cc(NCc2ccco2)c(S(=O)(=O)[O-])cc1S(=O)(=O)N(C)C.[K+]	1.5	1.2	1.6	1
CCC(C)S(=O)(=O)c1cc(NCc2ccco2)c(S(=O)(=O)[O-])cc1S(N)(=O)=O.[Na+] (stereo not given)	8.5	1.9	4.5	6.7
CN(c1ccc(Cl)cc1)c1cc(NCc2ccco2)c(S(=O)(=O)[O-])cc1S(N)(=O)=O.[Na+]	0.7	1.1	1.2	0.7
CCCS(=O)(=O)c1cc(NCc2ccco2)c(S(=O)(=O)[O-])cc1S(N)(=O)=O.[Na+]	2.4	1.3	2.9	1.8
CN(Cc1ccco1)c1cc(Oc2ccccc2)c(S(N)(=O)=O)cc1S(=O)(=O)[O-].[K+]	1.7	1.5	1.3	0.3
NS(=O)(=O)c1cc(S(=O)(=O)[O-])c(S(=O)(=O)C2CCCCC2)cc1NCc1ccco1.[Na+]	1	1.1	0.8	0.4
CN(c1ccccc1)c1cc(NCc2ccco2)c(S(=O)(=O)[O-])cc1S(N)(=O)=O.[K+]	7.4	1.7	3.1	6.3
CN(c1ccccc1)c1cc(NCc2ccco2)c(S(=O)(=O)O)cc1S(N)(=O)=O.NC(N)=NC(=O)c1nc(Cl)c(N)nc1N	2.3	0.4	3.3	3.5
NS(=O)(=O)c1cc(S(=O)(=O)[O-])c(N(Cc2ccccc2)Cc2ccccc2)cc1Cl.[Na+]	0.9	0.8	0.7	0.3
COc1ccccc1CNc1cc(Cl)c(S(N)(=O)=O)cc1S(=O)(=O)[O-].[Na+]	0.1	0.3	0.2	0.1

SMILES	Saluretic activity (Rattus norvegicus [1]) [m equiv 5hr-1 kg-1]	Saluretic activity (Rattus norvegicus [2]) [m equiv 5hr-1 kg-1]	Diuretic activity (Rattus norvegicus [3]) [mL/kg]	Saluretic activity (Rattus norvegicus [4]) [m equiv 5hr-1 kg-1]
CNS(=O)(=O)c1cc(S(=O)(=O)[O-])c(NCc2ccco2)cc1Oc1ccccc1.[K+]	1	0.8	1.6	0.8
NS(=O)(=O)c1cc(S(=O)(=O)[O-])c(NCC2CCCO2)cc1Cl.[Na+] (stereo not given)	0.5	0.4	0.4	0.4
Cc1ccc(N(C)c2cc(NCc3ccco3)c(S(=O)(=O)[O-])cc2S(N)(=O)=O)cc1.[Na+]	2.3	1.9	1.2	1.6
NS(=O)(=O)c1cc(S(=O)(=O)[O-])c(NCc2ccco2)cc1Oc1cccc(Cl)c1.[K+]	5.1	2	2	3.8
NCc1ccco1.NS(=O)(=O)c1cc(S(=O)(=O)O)c(NCc2ccco2)cc1Cl	7.2	2.3	3.2	6.3
NS(=O)(=O)c1cc(S(=O)(=O)[O-])c(NCc2ccco2)cc1Oc1ccccc1.[K+]	7.1	1.5	1.8	5
NS(=O)(=O)c1cc(S(=O)(=O)[O-])c(NCc2ccco2)cc1S(=O)(=O)CC1CCCCC1.[Na+]	10.7	2.7	4.6	8.8
Cc1cccc(Oc2cc(NCc3ccco3)c(S(=O)(=O)[O-])cc2S(N)(=O)=O)c1.[K+]	7.9	2.2	4.4	6.7
NS(=O)(=O)c1cc(S(=O)(=O)[O-])c(NCc2ccco2)cc1Nc1ccc(Cl)cc1.[Na+]	0.5	0.4	0.4	0.4
CN(Cc1ccco1)c1cc(Cl)c(S(N)(=O)=O)cc1S(=O)(=O)[O-].[Na+]	0.8	0.5	0.8	0.8
NS(=O)(=O)c1cc(S(=O)(=O)[O-])c(NCc2ccco2)cc1S(=O)(=O)Cc1ccccc1.[K+]	0.7	0.6	1	0.8
NC(N)=NC(=O)c1nc(Cl)c(N)nc1N.NS(=O)(=O)c1cc(S(=O)(=O)O)c(NCc2ccco2)cc1Oc1ccccc1	2.7	0.3	1.9	3.7
NS(=O)(=O)c1cc(S(=O)(=O)[O-])c(NCc2ccco2)cc1Oc1ccc(Cl)cc1.[K+]	6.4	2	2.2	5.1
CCN(c1ccccc1)c1cc(NCc2ccco2)c(S(=O)(=O)[O-])cc1S(N)(=O)=O.[Na+]	0.3	1	0.8	0.4
CNS(=O)(=O)c1cc(S(=O)(=O)[O-])c(NCc2ccco2)cc1N(C)c1ccccc1.[K+]	1.8	1.4	1.3	1.2
CN(c1ccccc1)c1cc(NCc2ccco2)c(S(=O)(=O)O)cc1S(N)(=O)=O.N	8.3	2.1	4.8	6.8
NC(CO)(CO)CO.NS(=O)(=O)c1cc(S(=O)(=O)O)c(NCc2ccco2)cc1Oc1ccccc1	7.8	2.2	4.1	5.8
